Assay results as given in ChEMBL document CHEMBL1123290, “Synthesis, antimalarial activity, and quantitative structure-activity relationships of tebuquine and a series of related 5-[(7-chloro-4-quinolinyl)amino]-3-[(alkylamino)methyl] [1,1'-biphenyl]-2-ols and N omega-oxides” (1986).

Columns and labels:
Format in all cases: functional
[1] = test system: Mus musculus; experiment: Delta MST, difference in mean survival time of the control mice (an average of 6.2 days) from the mean survival time of the treated mice after a single sc dose of 1.25 mg/kg, 72-h postinfection; details: route subcutaneous
[2] = test system: Plasmodium berghei; experiment: Change in mean survival time for control (average 6.2 days) versus treated mice (Mus musculus) 72 hrs after 160 mg/kg subcutaneous dose
[3] = test system: Plasmodium berghei; experiment: Change in mean survival time for control (average 6.2 days) versus treated mice (Mus musculus) 72 hrs after 5 mg/kg subcutaneous dose
[4] = test system: Plasmodium berghei; experiment: Change in mean survival time for control (average 6.2 days) versus treated mice (Mus musculus) 72 hrs after 640 mg/kg subcutaneous dose
[5] = test system: Plasmodium berghei; experiment: Change in mean survival time for control (average of 6.2 days) versus treated mice (Mus musculus) 72 hrs after 80 mg/kg subcutaneous dose
[6] = test system: Plasmodium berghei; experiment: Change in mean survival time for control (average 6.2 days) versus treated mice (Mus musculus) 72 hrs after 10 mg/kg subcutaneous dose
[7] = test system: Plasmodium berghei; experiment: Change in mean survival time for control (average 6.2 days) versus treated mice (Mus musculus) 72 hrs after 320 mg/kg subcutaneous dose
[8] = test system: Plasmodium berghei; experiment: Antimalarial activity as 60-day survivors in infected mice (Mus musculus) after single 320mg/kg subcutaneous dose 72 hr post infection
Outline: (§1)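 Mice were infected with a normal drug-sensitive Plasmodium berghei strain. At 72 h postinfection each received one subcutaneous dose of compound dissolved or suspended in peanut oil, in five-mouse groups per dose. The read-out was the number of mice alive at 60 days postinfection, which were scored as cured.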

[9] = test system: Plasmodium berghei; experiment: Change in mean survival time for control (average 6.2 days) versus treated mice (Mus musculus) 72 hrs after […] subcutaneous dose
[10] = test system: Plasmodium berghei; experiment: Change in mean survival time for control (average 6.2 days) versus treated mice (Mus musculus) 72 hrs after 20 mg/kg subcutaneous dose
[11] = test system: Mus musculus; experiment: Antimalarial activity, administered as a single subcutaneous dose of 640 mg/kg, 72 hrs post infection measured as number of mice (Mus musculus) surviving at 60 days post infection; outline: as §1
[12] = test system: Mus musculus; experiment: Antimalarial activity, administered as a single subcutaneous dose of 80 mg/kg, 72 hrs post infection measured as number of mice (Mus musculus) surviving at 60 days post infection; outline: as §1
[13] = test system: Plasmodium berghei; experiment: Antimalarial activity as 60-day survivors in Plasmodium berghei infected mice (Mus musculus) after single 160mg/kg subcutaneous dose 72 hr post infection; outline: as §1
[14] = test system: Plasmodium berghei; experiment: Difference in mean survival time in mice (Mus musculus) (control = 6.2 days) after single 40mg/kg subcutaneous dose 72hr post infection
[15] = test system: Plasmodium berghei; experiment: Change in mean survival time for control (average 6.2 days) versus treated mice (Mus musculus) after 160 mg/kg subcutaneous dose
[16] = test system: Plasmodium berghei; experiment: Change in mean survival time for control (average 6.2 days) versus treated mice (Mus musculus) after 40 mg/kg subcutaneous dose
[17] = test system: Plasmodium berghei; experiment: Change in mean survival time in control (average 6.2 days) versus treated mice (Mus musculus) after 80 mg/kg subcutaneous dose
[18] = test system: Plasmodium berghei; experiment: Difference in mean survival time of Plasmodium berghei infected mice (Mus musculus) after 10 mg/kg subcutaneous dose
[19] = test system: Mus musculus; experiment: Compound was evaluated for parenteral antimalarial activity against Plasmodium berghei in mice (Mus musculus) after single dose (1.25 mg/kg subcutaneously)
[20] = test system: Plasmodium berghei; experiment: Change in mean survival time of Plasmodium berghei infected mice (Mus musculus) after […] subcutaneous dose
[21] = test system: Plasmodium berghei; experiment: Change in mean survival time of Plasmodium berghei infected mice (Mus musculus) after 5 mg/kg subcutaneous dose
[22] = test system: Plasmodium berghei; experiment: Change in mean survival time for control (average 6.2 days) versus treated mice (Mus musculus) after 320 mg/kg subcutaneous dose
[23] = test system: Plasmodium berghei; experiment: Change in mean survival time for control (average 6.2 days) versus treated mice (Mus musculus) after 20 mg/kg subcutaneous dose
[24] = test system: Plasmodium berghei; experiment: Antimalarial activity in primary screen
[25] = test system: Plasmodium berghei; experiment: Change in mean survival time for control (average 6.2 days) versus treated mice (Mus musculus) 72 hrs after […] subcutaneous dose
[26] = test system: Plasmodium berghei; experiment: Change in mean survival time of Plasmodium berghei infected mice (Mus musculus) on 1.25 mg/kg subcutaneous dose

## Oc1c(CNC2CCCCC2)cc(Nc2ccnc3cc(Cl)ccc23)cc1-c1ccc(Cl)cc1
[1]
  Delta MST: 0.7 days
[2]
  Delta MST: 20.6 days
[3]
  Delta MST: 1.5 days
[4]
  Delta MST: 17.6 days
[5]
  Delta MST: 23.6 days
[6]
  Delta MST: 4.1 days
[7]
  Delta MST: -0.4 days
[8]
  No. of mice cured: 4
[9]
  Delta MST: 0.5 days
[10]
  Delta MST: 12.9 days
[11]
  No. of mice cured: 4
[12]
  No. of mice cured: 3
[13]
  No. of mice cured: 4
[14]
  Delta MST: 17.9 days

## CCN(CC)Cc1cc(Nc2cc[n+]([O-])c3cc(Cl)ccc23)cc(-c2cccc(C(F)(F)F)c2)c1O
[15]
  Delta MST: 21.1 days
[16]
  Delta MST: 8.5 days
[17]
  Delta MST: 11.7 days
[18]
  Delta MST: 1.1 days
[19]
  Delta MST: 0.3
[20]
  Delta MST: -0.1 days
[21]
  Delta MST: 0.3 days
[22]
  Delta MST: 24.9 days
[8]
  No. of mice cured: 1
[23]
  Delta MST: 5.9 days
[24]
  ED30: 113 mg/kg
[25]
  Delta MST: 27.9 days
[11]
  No. of mice cured: 4
[26]
  Delta MST: 0.3 days
